# Data taken from article PMC4586255 (DNA repair, 2010).
# Residues, ends and D or L forms follow the SMILES beside them.
# Experiments:
# [1] = molecular target: PCNA (Homo sapiens, UniProt P12004); test: Isothermal titration calorimetry of hEXO1 peptides with purified PCNA; assay type: binding; conditions: ITC, 30 °C, pH 7.5; 18 μM PCNA, 200 μM p22; no dilution effects in pure buffer
# [2] = system: hEXO1; conditions: hEXO1-hMLH1 interaction, ref [15], cited from earlier work
# [3] = system: PCNA replication foci in NIH3T3 cells; assay type: cell-based, murine; conditions: for foci formation and co-localization with PCNA during S-phase: 24–48 h
# Outline: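 Murine NIH3T3 cells were kept in DMEM with 10% FBS and penicillin/streptomycin at 37 °C, 10% CO₂. Cells (2*10⁵ per glass-bottom dish) were seeded 24 h before ExGen500 co-transfection with 3 μg total plasmid (CFP-PCNA plus YFP fusion). Confocal imaging at 24–48 h. Co-transfected cells were counted and binned by pattern, e.g. "no foci" (diffuse CFP-PCNA, diffuse nuclear YFP).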
# [4] = system: PCNA replication foci in HCT116 cells; test: Co-localization with PCNA in replication foci in HCT116 cells; assay type: cell-based; conditions: HCT116 cell line (hMLH1 deficient); Fig. S5
# [5] = NIH3T3 cells co-transfected with CFP-PCNA
# PCNA, sequence (P12004 whole entry): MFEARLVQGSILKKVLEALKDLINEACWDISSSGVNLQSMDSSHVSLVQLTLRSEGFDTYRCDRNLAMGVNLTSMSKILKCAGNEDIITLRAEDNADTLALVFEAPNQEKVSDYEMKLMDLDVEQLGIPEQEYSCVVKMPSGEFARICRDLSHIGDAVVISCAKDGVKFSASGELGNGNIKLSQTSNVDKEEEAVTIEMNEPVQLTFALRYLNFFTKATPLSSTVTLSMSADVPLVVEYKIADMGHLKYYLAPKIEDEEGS
compound,measurement,setting,value
CC[C@H](C)[C@H](NC(=O)[C@H](CCC(N)=O)NC(=O)[C@H](CC(C)C)NC(=O)CNC(=O)[C@@H]1CCCN1C(=O)[C@H](CCCCN)NC(=O)[C@@H](N)CC(N)=O)C(=O)N[C@@H](CCCCN)C(=O)N[C@@H](CC(C)C)C(=O)N[C@@H](CC(N)=O)C(=O)N[C@@H](CCC(=O)O)C(=O)N[C@@H](CC(C)C)C(=O)N[C@@H](Cc1c[nH]c2ccccc12)C(=O)N[C@@H](CCCCN)C(=O)N[C@@H](CC(N)=O)C(=O)N[C@@H](Cc1ccccc1)C(=O)NCC(=O)N[C@@H](Cc1ccccc1)C(=O)N[C@@H](CCCCN)C(=O)N[C@@H](CCCCN)C(=O)N[C@@H](CC(=O)O)C(=O)N[C@@H](CO)C(=O)O [hEXO1 p22] (H-NKPGLQIKLNELWKNFGFKKDS-OH; N-terminus and C-terminus assumed),heat exchange of binding reaction with PCNA,[1],exothermic heat exchange
hEXO1-hMLH1: hEXO1-hMLH1 complex,exonuclease activity on heteroduplex substrate,[2]; heteroduplex substrate,inhibits exonuclease activity on a heteroduplex substrate
same,exonuclease activity on homoduplex substrate,[2]; homoduplex substrate,did not inhibit exonuclease activity on a homoduplex substrate
"hMSH6: fusion protein, CFP or YFP tagged MMR protein",foci formation and co-localization with PCNA during S-phase,[3]; [5],form PCNA co-localizing foci throughout S-phase
human exonuclease 1 [YFP-hEXO1],Small foci (CFP-PCNA),"[3]; CFP channel (CFP-PCNA) in cells co-expressing the hEXO1 protein, early S-phase foci, 50 co-transfected cells",28%
same,Large foci (CFP-PCNA),"[3]; CFP channel (CFP-PCNA) in cells co-expressing the hEXO1 protein, late S-phase foci, 50 co-transfected cells",12%
same,Mid Foci (CFP-PCNA),"[3]; CFP channel (CFP-PCNA) in cells co-expressing the hEXO1 protein, mid S-phase foci, 50 co-transfected cells",14%
same,cells showing diffuse nuclear staining,[3]; [5],40%
same,foci formation and co-localization with PCNA during S-phase,[3]; [5],co-localize in discrete nuclear foci
same,sub-cellular localization,"[3]; NIH3T3 cells, confocal imaging",only rarely observed in the cytoplasm
same,co-localization with PCNA in replication foci,[4],co-localize with PCNA in replication foci in the HCT116 cell line
